According to ChEMBL document CHEMBL3351557, “Discovery of Potent and Simplified Piperidinone-Based Inhibitors of the MDM2-p53 Interaction” (ACS Med Chem Lett, 2014):
Calls of active or inactive are those of the source. The rule behind the calls is not given here.

What was measured:
SJSA-1 [1] = assay: Antiproliferative activity against human SJSA1 cells after 3 days by EdU incorporation-based HCS assay in presence of 10% human serum; assay type: functional, cell-based; conditions: SJSA-1, 72 h
[2] = target: T1, Tumour suppressor p53/oncoprotein Mdm2 (Homo sapiens, UniProt Q00987); assay: Inhibition of human MDM2 (1-188 aa) -p53 (1-83 aa) interaction expressed in Escherichia coli after 18 hrs by HTRF assay
[3] = target: T1, Tumour suppressor p53/oncoprotein Mdm2; assay: Inhibition of human MDM2 (1-188 aa) -p53 (1-83 aa) interaction expressed in Escherichia coli after 18 hrs by HTRF assay in presence of 15% human serum
[4] = Clearance in rat at 0.5 mg/kg, iv; assay type: ADME, organism-based; design: dose 0.5 mg/kg, route intravenous; conditions: in vivo
[5] = Intrinsic clearance in rat hepatocytes assessed per million cells; assay type: ADME, cell-based, Hepatocyte; conditions: read-out: CLH
[6] = Clearance in mouse at 1 mg/kg, iv; assay type: ADME, organism-based; design: dose 1 mg/kg, route intravenous; conditions: in vivo
[7] = Oral bioavailability in mouse at 5 mg/kg; assay type: ADME, organism-based; conditions: in vivo
[8] = Oral bioavailability in rat at 2 mg/kg; assay type: ADME, organism-based; conditions: in vivo
SJSA-1 [9] = assay: Increase in p21 mRNA expression in tumor of human SJSA1 cells xenografted athymic nude mouse at 100 mg/kg, po as single dose administered 2 weeks post implantation measured 4 hrs post dose relative to vehicle-treated control; assay type: functional, organism-based; design: dose 100 mg/kg
Procedure, shortened: (§1)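 SJSA-1 osteosarcoma cells were implanted in mice 2 weeks before a single oral dose (100 or 200 mg/kg in one study; 50, 100 or 200 mg/kg in another). Tumour p21 mRNA, a p53 transcriptional target, was measured at several times after dosing and expressed relative to vehicle-treated controls.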

SJSA-1 [10] = assay: Increase in p21 mRNA expression in tumor of human SJSA1 cells xenografted athymic nude mouse compound administered as single oral dose 2 weeks post implantation measured 4 to 8 hrs post dose relative to vehicle-treated control; assay type: functional; procedure, shortened: as §1
SJSA-1 [11] = assay: Increase in p21 mRNA expression in tumor of human SJSA1 cells xenografted athymic nude mouse at 50 to 200 mg/kg, po administered as single dose 2 weeks post implantation relative to vehicle-treated control; assay type: functional, organism-based; procedure, shortened: as §1
SJSA-1 [12] = assay: Antitumor activity against human SJSA1 cells xenografted in athymic nude mouse assessed as tumor growth inhibition at 100 mg/kg, po qd administered 2 weeks post implantation relative to vehicle-treated control; conditions: SJSA-1, po, 336 h, read-out: TGI
SJSA-1 [13] = assay: Antitumor activity against human SJSA1 cells xenografted in athymic nude mouse assessed as tumor growth inhibition at 50 mg/kg, po bid administered 2 weeks post implantation relative to vehicle-treated control; conditions: SJSA-1, po, 336 h, read-out: TGI
Mus musculus [14] = assay: Toxicity in human SJSA1 cells xenografted athymic nude mouse assessed as body weight loss at 200 mg/kg, po qd administered 2 weeks post implantation; assay type: organism-based, SJSA-1; design: dose 200 mg/kg, route oral; conditions: in vivo, 336 h
Procedure, shortened: (§2)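 Female athymic nude mice were implanted subcutaneously with 5 × 10⁶ SJSA-1 cells. Oral gavage of vehicle or compound (50, 100 or 200 mg/kg QD; 50 or 100 mg/kg BID) began on day 14, when tumours were about 200 mm³. There were 10 mice per group, and tumours were measured twice weekly.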

Mus musculus [15] = assay: Toxicity in human SJSA1 cells xenografted athymic nude mouse assessed as body weight loss at 100 mg/kg, po bid administered 2 weeks post implantation; assay type: organism-based, SJSA-1; design: dose 100 mg/kg, route oral; conditions: in vivo, 336 h; procedure, shortened: as §2
[16] = Clearance in rat at 0.5 mg/kg, iv; conditions: in vivo
[17] = Intrinsic clearance in human hepatocytes assessed per million cells; assay type: ADME, cell-based, Hepatocyte; conditions: read-out: CLH
[18] = Half life in rat at 0.5 mg/kg, iv; assay type: ADME, organism-based; design: dose 0.5 mg/kg, route intravenous; conditions: in vivo
[19] = Bioavailability in rat at 0.5 mg/kg, iv; assay type: ADME, organism-based; conditions: in vivo
[20] = Clearance in mouse; assay type: ADME, organism-based; conditions: in vivo
[21] = Half life in mouse; assay type: ADME, organism-based; conditions: in vivo

T1 sequence (P04637 whole entry, the tested form may be a part): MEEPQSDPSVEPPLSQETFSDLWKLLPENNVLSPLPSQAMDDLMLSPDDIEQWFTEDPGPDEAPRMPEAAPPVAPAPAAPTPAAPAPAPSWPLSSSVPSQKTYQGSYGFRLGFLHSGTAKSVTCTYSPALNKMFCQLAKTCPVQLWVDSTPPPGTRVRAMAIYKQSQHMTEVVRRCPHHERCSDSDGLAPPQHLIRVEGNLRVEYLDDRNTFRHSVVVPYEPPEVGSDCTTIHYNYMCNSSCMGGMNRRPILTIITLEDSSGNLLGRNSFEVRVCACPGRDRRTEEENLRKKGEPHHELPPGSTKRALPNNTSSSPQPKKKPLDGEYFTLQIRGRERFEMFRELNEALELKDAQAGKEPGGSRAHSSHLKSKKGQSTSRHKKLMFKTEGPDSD
T1 sequence (Q00987 whole entry, the tested form may be a part): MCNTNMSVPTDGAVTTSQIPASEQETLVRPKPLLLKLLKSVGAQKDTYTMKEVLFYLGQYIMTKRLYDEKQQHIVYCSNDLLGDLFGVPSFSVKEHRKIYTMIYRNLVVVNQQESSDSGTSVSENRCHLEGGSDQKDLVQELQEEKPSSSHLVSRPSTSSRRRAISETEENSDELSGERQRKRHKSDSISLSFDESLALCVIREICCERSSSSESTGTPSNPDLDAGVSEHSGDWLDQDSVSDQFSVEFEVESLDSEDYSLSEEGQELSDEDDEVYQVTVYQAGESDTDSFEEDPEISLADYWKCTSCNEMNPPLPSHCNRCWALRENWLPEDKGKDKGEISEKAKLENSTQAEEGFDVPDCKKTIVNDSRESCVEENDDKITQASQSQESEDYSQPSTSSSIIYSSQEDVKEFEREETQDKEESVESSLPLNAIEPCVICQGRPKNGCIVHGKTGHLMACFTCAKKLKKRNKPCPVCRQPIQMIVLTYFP

Compound | IC50 (SJSA-1 [1]) | IC50 [2] | IC50 [3] | clearance [4] | further results
CC[C@@H](c1ncccn1)N1C(=O)[C@@](C)(CC(=O)O)C[C@H](c2cccc(Cl)c2)[C@H]1c1ccc(Cl)cc1 | 420 nM | – | – | – | –
CC(C)[C@@H](c1ccccn1)N1C(=O)[C@@](C)(CC(=O)O)C[C@H](c2cccc(Cl)c2)[C@H]1c1ccc(Cl)cc1 | 290 nM | – | – | – | –
C[C@@H](c1ccccn1)N1C(=O)[C@@](C)(CC(=O)O)C[C@H](c2cccc(Cl)c2)[C@H]1c1ccc(Cl)cc1 | 420 nM | 10 nM | 62 nM | – | –
CC(C)N1C(=O)[C@@](C)(CC(=O)O)C[C@H](c2cccc(Cl)c2)[C@H]1c1ccc(Cl)cc1 | 380 nM | – | – | 17.3 mL/min/kg | hepatocyte CLint [5]: 8.5 µL/min/1e6 cells; clearance [6]: 17.2 mL/min/kg; bioavailability [7]: 32%; bioavailability [8]: 48%; Activity (SJSA-1 [9]): Active; Activity (SJSA-1 [10]): Active; Activity (SJSA-1 [11]): Active; inhibition in vivo at 100 mg/kg (SJSA-1 [12]): 96%; inhibition in vivo at 50 mg/kg (SJSA-1 [13]): 82%; Activity (Mus musculus [14]): Toxic; Activity (Mus musculus [15]): Toxic; clearance [16]: 17.3 mL/min/kg
CC[C@@H](c1ccccn1)N1C(=O)[C@@](C)(CC(=O)O)CC(c2cccc(Cl)c2)[C@H]1c1ccc(Cl)cc1 (single isomer, unassigned) | 430 nM | – | – | – | hepatocyte CLint [5]: 13 µL/min/1e6 cells; hepatocyte CLint [17]: 7 µL/min/1e6 cells; half-life [18]: 3.5 h; bioavailability [19]: 79%; clearance [20]: 51.7 mL/min/kg; half-life [21]: 1.9 h
CCC(CC)N1C(=O)[C@@](C)(CC(=O)O)C[C@H](c2cccc(Cl)c2)[C@H]1c1ccc(Cl)cc1 | – | – | – | 7.5 mL/min/kg | hepatocyte CLint [5]: 18.8 µL/min/1e6 cells; clearance [6]: 16.5 mL/min/kg; bioavailability [7]: 42%; bioavailability [8]: 38%; Activity (SJSA-1 [10]): Dose-dependent effect; Activity (SJSA-1 [11]; TDE = time-dependent effect): tde; clearance [16]: 7.5 mL/min/kg
CC[C@@H]([C@@H]1CCCO1)N1C(=O)[C@@](C)(CC(=O)O)C[C@H](c2cccc(Cl)c2)[C@H]1c1ccc(Cl)cc1 | 123 nM | – | – | – | –
CC[C@@H](c1cccc(C2CC2)n1)N1C(=O)[C@@](C)(CC(=O)O)CC(c2cccc(Cl)c2)[C@H]1c1ccc(Cl)cc1 (single isomer, unassigned) | 1820 nM | – | – | – | –
CC[C@@H](c1cc(C)ccn1)N1C(=O)[C@@](C)(CC(=O)O)C[C@H](c2cccc(Cl)c2)[C@H]1c1ccc(Cl)cc1 | 890 nM | 6 nM | 60 nM | – | –
CC[C@@H](c1ccc(C)cn1)N1C(=O)[C@@](C)(CC(=O)O)CC(c2cccc(Cl)c2)[C@H]1c1ccc(Cl)cc1 (single isomer, unassigned) | 900 nM | 7 nM | 123 nM | – | –
CC[C@@H](c1cccc(C)n1)N1C(=O)[C@@](C)(CC(=O)O)C[C@H](c2cccc(Cl)c2)[C@H]1c1ccc(Cl)cc1 | 280 nM | – | – | 15.5 mL/min/kg | –
CC[C@@H](c1ccncc1)N1C(=O)[C@@](C)(CC(=O)O)C[C@H](c2cccc(Cl)c2)[C@H]1c1ccc(Cl)cc1 | 460 nM | – | – | – | –
CC[C@@H]([C@H](C)OC)N1C(=O)[C@@](C)(CC(=O)O)C[C@H](c2cccc(Cl)c2)[C@H]1c1ccc(Cl)cc1 | 143 nM | – | – | – | –
CC[C@@H](c1ncccc1C)N1C(=O)[C@@](C)(CC(=O)O)C[C@H](c2cccc(Cl)c2)[C@H]1c1ccc(Cl)cc1 | 310 nM | 5 nM | 183 nM | – | –
C[C@]1(CC(=O)O)C[C@H](c2cccc(Cl)c2)[C@@H](c2ccc(Cl)cc2)N(c2ccccn2)C1=O | – | 13 nM | 122 nM | 36 mL/min/kg | –
CC[C@@H](c1cnco1)N1C(=O)[C@@](C)(CC(=O)O)C[C@H](c2cccc(Cl)c2)[C@H]1c1ccc(Cl)cc1 | 840 nM | 8 nM | 36 nM | – | –
CCC[C@@H](c1ccccn1)N1C(=O)[C@@](C)(CC(=O)O)C[C@H](c2cccc(Cl)c2)[C@H]1c1ccc(Cl)cc1 | 990 nM | – | – | 3.33 mL/min/kg | half-life [18]: 6.9 h
C[C@]1(CC(=O)O)C[C@H](c2cccc(Cl)c2)[C@@H](c2ccc(Cl)cc2)N(c2ccccc2)C1=O | – | 4 nM | 55 nM | 40.8 mL/min/kg | –
CC[C@@H](c1cccc(Cl)n1)N1C(=O)[C@@](C)(CC(=O)O)C[C@H](c2cccc(Cl)c2)[C@H]1c1ccc(Cl)cc1 | 210 nM | – | – | 20 mL/min/kg | –
